Common to all, as to type: functional
Test [1] can be described thus: Growth inhibition of human Nc37 cells assessed as viable cells at 10^-4 M after 72 hrs relative to control. The settings on record: NC-37, 72 h, read-out: Activity. The method in brief: (§1)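 Nc 37 cells come from a normal human buffy coat, RPMI 6410 from the buffy coat of a myeloblastic leukemia patient, and L1210 is mouse leukemia. Cells were grown in RPMI 1640 with 10% fetal calf serum and exposed to compound at 10^-4 M in medium containing 0.5% Me2SO for 72 h. Viable cell number is expressed as percent of 0.5% Me2SO controls and scored as ++ 30-60%, + 60-80%, ± 80-90%, NA 90-110%.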

The subject of another test is L1210. As to the kind of experiment: Growth inhibition of mouse L1210 cells assessed as viable cells at 10^-4 M after 72 hrs relative to control. The settings on record: L1210, 72 h, read-out: Activity. The method in brief:
as §1

Test [2] in a line: Growth inhibition of human RPMI6410 cells assessed as viable cells at 10^-4 M after 72 hrs relative to control. The settings on record: RPMI 6410, 72 h, read-out: Activity. The method in brief: as §1

SMILES strings stand for the structures.

With `CC(=O)OC[C@H]1O[C@@H](n2cnc3c(NC(=O)Nc4ccc(Cl)cc4)ncnc32)[C@H](OC(C)=O)[C@@H]1OC(C)=O`, the viability at 100 µM in test [1] was 30%; in the test on L1210 it was greater than 30%; in test [2] it was 30%.

As for `CNC(=O)Nc1ncnc2c1ncn2C(=O)Nc1ccccc1`, the viability at 100 µM in test [1] was determined as 90%; in the test on L1210 it was 30%; in test [2], 90%.

Regarding `CCCCNC(=S)n1cnc2c(N)ncnc21`, the viability at 100 µM (in test [1]; in the test with L1210; in test [2]) was 60% throughout.

`CC(C)(C)NC(=O)n1cnc2c(NC(=O)Nc3ccccc3F)ncnc21`: the viability at 100 µM in test [1] was 60%; with L1210 it was greater than 30%; in test [2], 60%.

`CNC(=O)N(C)c1ncnc2c1ncn2C(=O)NC`: the viability at 100 µM was 30% in test [1], 30% with L1210 and 60% in test [2].

On to `COc1ccc(NC(=O)Nc2ncnc3c2ncn3C(=O)NC(C)(C)C)cc1`, for which the viability at 100 µM in test [1] was 90%; in the test with L1210, 80%; in test [2], 80%.

With `CCCC(=O)n1cnc2c(N)ncnc21`, the viability at 100 µM in test [1] worked out at 90%; in the test with L1210 it was 60%; in test [2] it was 60%.

In the case of `C=CCNC(=O)Nc1ncnc2[nH]cnc12`, the viability at 100 µM (in test [1]; in the test on L1210; in test [2]) was 60% each time.

`CCCCCCCC(=O)n1cnc2c(N)ncnc21`: the viability at 100 µM in test [1] is 60%; in the test with L1210, 30%; in test [2], 60%.

Regarding `Nc1ncnc2c1ncn2C(=O)NC(Cc1ccccc1)C(=O)OCc1ccccc1` (stereo unspecified), the viability at 100 µM was 60% in test [1], 30% with L1210 and 90% in test [2].

As for `O=C(Nc1ccccc1)Nc1ncnc2c1ncn2C(=O)Nc1ccccc1`, the results for the viability at 100 µM (in test [1]; with L1210; in test [2]) were 60%, 30% and 80%, respectively.

With `CC(=O)n1cnc2c(N)ncnc21`, the viability at 100 µM in test [1] turned out to be 90%; with L1210 it was 30%; in test [2] it was 90%.

With `O=C(Nc1ccccc1)Nc1ncnc2[nH]cnc12`, the results for the viability at 100 µM (in test [1]; with L1210; in test [2]) were 60%, 60% and 80%, respectively.

With `CC(=O)OC[C@H]1O[C@@H](n2cnc3c(NC(=O)Nc4ccccc4Cl)ncnc32)[C@H](OC(C)=O)[C@@H]1OC(C)=O`, the viability at 100 µM was 30% in test [1], greater than 30% in the test with L1210 and 30% in test [2].

With `CC(C)(C)NC(=O)Nc1ncnc2[nH]cnc12`, the viability at 100 µM (in test [1]; in the test with L1210; in test [2]) was 60% in each case.

Regarding `CNC(=O)n1cnc2c(NC)ncnc21`, the viability at 100 µM in test [1] was determined as 30%; in the test on L1210 it was 90%; in test [2] it was 60%.

As for `O=C(Nc1ccccc1C(F)(F)F)Nc1ncnc2[nH]cnc12`, the viability at 100 µM in test [1] stood at 30%; in test [2], 90%.

In the case of `O=C(Nc1ccccc1F)Nc1ncnc2c1ncn2[C@@H]1O[C@H](CO)[C@@H](O)[C@H]1O`, the viability at 100 µM came to 60% in test [1], 30% in the test with L1210 and 30% in test [2].

Consider `O=C(O)CNC(=O)CNC(=O)Nc1ncnc2[nH]cnc12`, for which the viability at 100 µM (in test [1]; with L1210; in test [2]) was 90% in each case.

On to `COc1ccc(NC(=O)Nc2ncnc3c2ncn3C(=O)Nc2ccc(OC)cc2)cc1`, for which the viability at 100 µM in test [1] was 90%; in the test with L1210 it was 30%; in test [2] it was 90%.

As for `O=C(NCCc1ccccc1Cl)Nc1ncnc2c1ncn2[C@@H]1O[C@H](CO)[C@@H](O)[C@H]1O`, in test [1], the viability at 100 µM is 60%.

Consider `O=C(Nc1ccc(Br)cc1)Nc1ncnc2c1ncn2C(=O)Nc1ccc(Br)cc1`, for which the viability at 100 µM in test [1] was 60%.

The values are drawn from ChEMBL document CHEMBL3244233, “Synthesis and biological activities of some N6- and N9-carbamoyladenines and related ribonucleosides” (1977).
